Measurements published in article PMC5079537 (Cancer cell, 2016).

Columns and labels:
[1] = system: MDM2 and XIAP expression in ALL and NB cells; assay: Western blot for MDM2 and XIAP expression in cancer cells; type: cell-based, human
How it was run: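 MDM2-overexpressing ALL lines (EU-1, EU-3) and NB lines (SH-EP1, NB-1691) were treated with test compounds for 24 hr. Time-course and dose-response runs were done in EU-1. Lysis was in Tris pH 7.6/NaCl/1% NP-40 buffer with phosphatase and protease inhibitors. Lysates were resolved by SDS-PAGE, transferred to nitrocellulose, probed for MDM2 and XIAP, and detected by chemiluminescence.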

MDM2 RING protein [2] = molecular target: T1, MDM2 RING protein (Homo sapiens, UniProt Q00987); assay: Fluorescent titration binding assay
T1 sequence (Q00987 438-479 limits assumed): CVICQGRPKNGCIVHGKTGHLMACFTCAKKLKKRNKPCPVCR
How it was run: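 Binding to GST-MDM2 RING protein measured by fluorescence titration, using the protein's intrinsic fluorescence (excitation 280 nm, emission 335 nm). Protein titrated with increasing test compound concentrations. Relative change in fluorescence intensity traced and normalised to derive binding Kd.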

XIAP IRES [3] = assay: Fluorescent titration binding assay; conditions: read-out: binding Kd to XIAP IRES
How it was run: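 Fluorescence-labelled XIAP IRES RNA (excitation 485 nm, emission 530 nm) titrated with increasing test compound concentrations. Relative change in fluorescence intensity traced and normalised to derive binding Kd.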

[4] = system: human normal bone marrow mononuclear (NBMM) cells; assay: WST cytotoxic assay on normal bone marrow cells; type: cell-based
How it was run: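 Normal human bone marrow mononuclear cells came from five consenting donors under IRB approval. Cells in 96-well plates got a range of test compound concentrations for 20 hr, then WST (25 μg/well) for another 4 hr. OD read at 450 nm against 620 nm reference. Mean ± SD of three independent experiments.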

[5] = system: caspases 3, 7 and 9, PARP; assay: Western blot and ELISA for caspase activation and PARP cleavage; type: cell-based, human; conditions: ALL and NB cells
How it was run: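 Western blot of caspase-3 activation and PARP cleavage in cancer cells treated with test compounds at 1 or 10 μM, or a control compound at 10 μM, over a time course. Cells were lysed in 50 mM Tris pH 7.6, 150 mM NaCl, 1% NP-40 with phosphatase and protease inhibitors. Lysates were run on SDS-PAGE, transferred to nitrocellulose, probed with specific antibodies and detected by chemiluminescence.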

[6] = system: NBMM cells (normal human hematopoiesis); assay: Clonogenic analyses for CFU-GM and BFU-E; type: cell-based; conditions: colonies after 14 days
[7] = system: endogenous MDM2 in cancer cells; assay: IP-Western blot for ubiquitination of endogenous MDM2; type: cell-based, human
How it was run: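 EU-1 cells treated with 10 μM test compound or a control compound. Lysed in Tris pH 7.6/NaCl/NP-40 buffer with protease and phosphatase inhibitors, cleared, then immunoprecipitated with anti-MDM2 on protein G/protein A-agarose. Immunoprecipitates run on SDS-PAGE, transferred to nitrocellulose, probed with anti-ubiquitin and detected by chemiluminescence.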

[8] = system: 12 cancer cell lines (6 ALL and 6 NB); type: cell-based; conditions: 24 hr
XIAP IRES [9] = assay: Dicistronic reporter assay; type: cell-based; conditions: dicistronic plasmid pRL-xi-FL
[10] = system: EU-1 leukemia cells in SCID mice; assay: EU-1 leukemia xenograft in SCID mice; type: in vivo
[11] = system: Hsd:ICR (CD-1) normal mice; conditions: 100 mg/kg
[12] = system: Hsd:ICR (CD-1) normal mice; assay: Maximum tolerated dose; type: in vivo; conditions: doses between 25 and 200 mg/kg i.p., 3 days/week x 2 courses
EU-1 cells = assay: Annexin-V FITC staining for apoptosis; type: cell-based, human; conditions: 10 μM
How it was run: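 EU-1 cells treated with 10 μM test compound were washed in PBS and stained with FITC-annexin V and 7-AAD using a kit per the maker's protocol. Read by fluorescence microscopy (annexin V green, 7-AAD red) and by flow cytometry. For flow quantitation, cells were treated for 24 hr. Mean of three independent experiments, bars ± SD.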

MDM2 RING protein [13] = molecular target: T1, MDM2 RING protein; assay: ITC binding assay; conditions: read-out: binding Kd to MDM2 RING protein
p53 in EU-1 cells [14] = assay: CHX pulse-chase assay, p53 turnover; type: cell-based, human; conditions: control less than 30 min
p53 in EU-1 cells [15] = assay: Western blot for p53 expression; type: cell-based, human; conditions: 1 μM MX3 or 10 μM MX69, 2 to 8 hr after treatment
MYCN IRES = assay: Dicistronic reporter assay, control IRES; type: cell-based
MDM2 in EU-1 cells = assay: CHX pulse-chase assay, MDM2 turnover; type: cell-based, human; conditions: 10 μM for 4 hr, control greater than 90 min

O=C1c2c(O)ccc(O)c2C(=O)c2c(NCCNCCO)ccc(NCCNCCO)c21 [MX3, mitoxantrone, reference compound]
inhibition of MDM2 and XIAP protein expression [1]: inhibited expression of both MDM2 and XIAP
binding to MDM2 RING protein (MDM2 RING protein [2]): neither of these leads bound
Kd (XIAP IRES [3]): 5260 nM
cell survival of NBMM ([4]; 2 μM, 24 hr): about 50%
activation of caspases 3, 7 and 9 and cleavage of PARP [5]: activation of these caspases and cleavage of PARP were detected
inhibitory effect on BFU-E ([6]; 1 μM): severe inhibitory effects
ubiquitination of endogenous MDM2 [7]: induced ubiquitination
cytotoxic effect [8]: most potent cytotoxic effect

Cc1ccc(NS(=O)(=O)c2ccc3c(c2)C2C=CCC2C(c2ccc(C(=O)O)cc2)N3)cc1C (stereo not drawn) [MX69]
XIAP IRES-mediated translation of firefly luciferase (XIAP IRES [9]): inhibited
mice that died within 98–143 days after inoculation ([10]; 50 mg/kg i.p.): Forty
mice that died within 98–143 days after inoculation ([10]; 75 mg/kg i.p.): 20%
adverse effects (body weight, fur pattern) ([10]; up to 40-days post-treatment): no adverse effects
ALT [11]: no significant increases
AST [11]: no significant increases
BUN [11]: no significant increases
PLT [11]: no significant decreases
WBC [11]: no significant decreases
histopathology of heart, liver and kidney [11]: no evidence of toxicity
tolerability, deaths by day 30 [12]: well tolerated, with no deaths
Annexin-V positive cells (EU-1 cells): over 90%
inhibition of MDM2 and XIAP protein expression [1]: inhibited expression of both MDM2 and XIAP
Kd (MDM2 RING protein [2]; read-out: binding Kd to MDM2 RING protein): 2340 nM
Kd (MDM2 RING protein [13]): 2750 nM
cell survival of NBMM ([4]; 2–8 μM for 24 hr): over 90%
p53 half-life (p53 in EU-1 cells [14]): remarkably increased
activation of caspases 3, 7 and 9 and cleavage of PARP [5]: activation of these caspases and cleavage of PARP were detected
inhibitory effect on BFU-E ([6]; 10 μM): little inhibitory effect
inhibitory effect on CFU-GM ([6]; 10 μM): little inhibitory effect
p53 protein levels (p53 in EU-1 cells [15]): significantly increased
ubiquitination of endogenous MDM2 [7]: induced ubiquitination
activity on the MYCN IRES (MYCN IRES): no activity
MDM2 half-life (MDM2 in EU-1 cells): < 30 min
cytotoxic effect [8]: significant cytotoxic effect
